The values that follow come from ChEMBL document CHEMBL1641530, “Silanetriols as in vitro inhibitors for AChE” (Bioorg Med Chem Lett, 2011).

The target of experiment [1] is Acetylcholinesterase (Electrophorus electricus) (UniProt O42275). Nature of the experiment: Inhibition of Electrophorus electricus AChE at 100 uM by Ellman's method relative to control. In outline:
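Modified colorimetric Ellman assay: AChE hydrolyses acetylthiocholine to thiocholine. Final compound concentration 100 µM, read after 15 min. […] Mean ± SEM of at least eight independent experiments.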
Background: In Ellman's method for cholinesterases, released thiocholine reacts with DTNB.

A further experiment relates to MRC5. As to the kind of experiment: Cytotoxicity against human MRC5 after 45 hrs by XTT proliferation assay. Format: functional, cell-based. A digest of the protocol: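 Human fetal lung fibroblasts (MRC-5) treated with compound, then XTT added at 1, 15 and 41 h. Dehydrogenase cleavage of XTT to orange formazan ran for 4 h and was read photometrically at two wavelengths. Viability is given relative to solvent-only cells. For the 15 h figure, mean ± SEM of at least six independent experiments.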
For orientation: Tetrazolium dyes change colour on reduction, which living cells bring about.

Experiment [2] deals with Acetylcholinesterase (Electrophorus electricus) (UniProt O42275). As to the kind of experiment: Irreversible inhibition of Electrophorus electricus AChE by Ellman's method. A digest of the protocol: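 Reversibility was probed by following AChE inhibition over time in the modified Ellman assay (acetylthiocholine substrate). Activity is referred to solvent control. Mean ± SEM of at least eight independent experiments.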
Chain of Acetylcholinesterase (Electrophorus electricus) (O42275 24-633 limits assumed): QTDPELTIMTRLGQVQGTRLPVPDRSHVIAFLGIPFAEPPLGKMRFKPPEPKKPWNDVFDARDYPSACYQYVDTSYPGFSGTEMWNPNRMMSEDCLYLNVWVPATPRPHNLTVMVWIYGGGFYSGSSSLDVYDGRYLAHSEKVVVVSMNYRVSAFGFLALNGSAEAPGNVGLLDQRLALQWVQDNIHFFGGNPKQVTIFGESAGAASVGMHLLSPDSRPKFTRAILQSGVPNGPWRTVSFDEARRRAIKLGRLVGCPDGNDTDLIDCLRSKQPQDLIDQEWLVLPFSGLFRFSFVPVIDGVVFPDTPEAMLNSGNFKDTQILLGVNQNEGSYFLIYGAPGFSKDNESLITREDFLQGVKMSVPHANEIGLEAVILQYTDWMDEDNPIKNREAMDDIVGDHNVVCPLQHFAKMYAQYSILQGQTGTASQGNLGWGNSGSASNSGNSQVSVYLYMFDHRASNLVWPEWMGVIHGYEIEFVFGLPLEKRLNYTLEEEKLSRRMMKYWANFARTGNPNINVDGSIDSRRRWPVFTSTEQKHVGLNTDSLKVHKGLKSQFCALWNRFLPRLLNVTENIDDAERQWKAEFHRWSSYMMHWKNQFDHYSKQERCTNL

The target of the next experiment is Acetylcholinesterase (Electrophorus electricus, UniProt O42275). Nature of the experiment: Inhibition of Electrophorus electricus AChE by Ellman's method. In outline:
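Ellman-type colorimetric assay with acetylthiocholine as substrate. Four concentrations between 30 and 300 µM were tested, inhibition taken as % of solvent control, and IC50 derived from the concentration–inhibition plot. Mean ± standard deviation of at least eight independent experiments.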

pIC50: −log10 of the molar value. The source made the active and inactive calls. The rule behind the calls is not given here.

Chain of Acetylcholinesterase (O42275 whole entry): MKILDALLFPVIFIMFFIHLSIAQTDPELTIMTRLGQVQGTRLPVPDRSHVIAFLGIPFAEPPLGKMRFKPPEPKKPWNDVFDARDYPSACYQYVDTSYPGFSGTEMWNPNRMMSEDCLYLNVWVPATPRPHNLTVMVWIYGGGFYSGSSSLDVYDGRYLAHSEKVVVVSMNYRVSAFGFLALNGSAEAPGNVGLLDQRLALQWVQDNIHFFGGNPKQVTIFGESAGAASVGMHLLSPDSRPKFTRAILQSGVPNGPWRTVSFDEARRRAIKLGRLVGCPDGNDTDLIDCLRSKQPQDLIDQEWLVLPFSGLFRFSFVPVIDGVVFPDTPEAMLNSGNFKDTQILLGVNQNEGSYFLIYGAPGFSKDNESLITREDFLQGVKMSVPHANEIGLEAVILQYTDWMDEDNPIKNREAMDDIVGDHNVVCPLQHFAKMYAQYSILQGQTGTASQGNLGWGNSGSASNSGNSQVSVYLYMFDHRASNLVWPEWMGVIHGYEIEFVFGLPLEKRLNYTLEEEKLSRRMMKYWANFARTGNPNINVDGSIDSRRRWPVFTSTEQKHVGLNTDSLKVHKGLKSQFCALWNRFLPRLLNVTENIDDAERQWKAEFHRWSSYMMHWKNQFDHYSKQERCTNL

Turning to `CCC(C)(C)[Si](O)(O)O`, in experiment [1], the inhibition was 10%. Also, the outcome in the experiment on MRC5 was inactive. Besides, the inhibition result in experiment [2] was “inactive”.

Consider `Cc1cc(C)c(-c2cccc(-c3c(C)cc(C)cc3C)c2[Si](O)(O)O)c(C)c1`, for which the inhibition in experiment [1] worked out at 12%. For the same compound, the outcome in the experiment on MRC5 was inactive. Further, the inhibition entry in experiment [2] is “inactive”.

At Acetylcholinesterase, `O[Si](O)(O)C1CCCCC1` [CYCLOHEXYLSILANETRIOL] had a negative logarithm of the IC50 (pIC50) of 3.92. Further, the inhibition in experiment [1] is 45%. In the experiment on MRC5, the outcome was inactive. Also, the inhibition entry in experiment [2] is “inactive”.

In general, inhibition refers to the change of the read-out against control, counted positive when it falls. As a reminder, the pIC50 is the IC50 on a negative log10 scale, so that one unit is a factor of ten.
